# In ChEMBL document CHEMBL1909596, “Synthesis and evaluation of chromenyl barbiturates and thiobarbiturates as potential antitubercular agents” (Bioorg Med Chem Lett, 2011):
# Test system: Mycobacterium tuberculosis
# Experiment: Antimycobacterial activity against Mycobacterium tuberculosis H37Rv ATCC 27294 by microplate alamar blue assay
# Type: functional, organism-based
# Details: not given
# Outline: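 Strain grown in BACTEC 12B medium, broth microdilution with Alamar Blue read-out (TAACF protocol). Primary screen at 6.25 µg/mL; compounds reaching ≥90% growth inhibition retested in 10 twofold dilutions, typically from 100. MIC taken as the lowest concentration giving 90% fluorescence reduction relative to controls. Fluorescent compounds tested in BACTEC 460 radiometric system instead. Rifampin control.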
Compound,IC50 [mg/L],IC90 [mg/L]
COc1ccc(C(=O)c2oc3cc4occ(C=C5C(=O)NC(=S)NC5=O)c(=O)c4cc3c2C)cc1,> 100,> 100
Cc1c(C(=O)c2ccc(Br)cc2)oc2cc3occ(C=C4C(=O)NC(=O)NC4=O)c(=O)c3cc12,38.5,55.4
Cc1cc(=O)oc2cc3occ(C=C4C(=O)NC(=S)NC4=O)c(=O)c3cc12,> 100,> 100
NC(=O)c1cnccn1 [PYRAZINAMIDE],–,> 20
Cc1c(C(=O)c2ccc(-c3ccccc3)cc2)oc2cc3occ(C=C4C(=O)NC(=O)NC4=O)c(=O)c3cc12,> 100,> 100
Cc1cc(=O)oc2cc3occ(C=C4C(=O)NC(=O)NC4=O)c(=O)c3cc12,> 100,> 100
Cc1c(C(=O)c2ccccc2)oc2cc3occ(C=C4C(=O)NC(=S)NC4=O)c(=O)c3cc12,> 100,> 100
Cc1c(C(=O)c2ccc(Cl)cc2)oc2cc3occ(C=C4C(=O)NC(=S)NC4=O)c(=O)c3cc12,42,63.8
Cc1ccc(C(=O)c2oc3cc4occ(C=C5C(=O)NC(=O)NC5=O)c(=O)c4cc3c2C)cc1,55.2,84.7
Cc1cc(=O)oc2c(C)c3occ(C=C4C(=O)NC(=O)NC4=O)c(=O)c3cc12,4.71,5.9
Cc1c(C(=O)c2ccc(Cl)cc2)oc2cc3occ(C=C4C(=O)NC(=O)NC4=O)c(=O)c3cc12,65.1,93
COc1ccc(C(=O)c2oc3cc4occ(C=C5C(=O)NC(=O)NC5=O)c(=O)c4cc3c2C)cc1,> 100,> 100

# Test system: not listed separately
# Experiment: Cytotoxicity against african green monkey Vero cells after 72 hrs by celltiter-glo luminescent cell viability assay
# Type: cell-based
# Details: chlorocebus sabaeus
# Outline: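 VERO cells exposed to compounds for 72 h. Viability read from ATP content by luminescence. CC50 derived by curve fitting of dose–response curves.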
row,Compound,CC50 at 72 h [mg/L]
1,Cc1cc(=O)oc2c(C)c3occ(C=C4C(=O)NC(=O)NC4=O)c(=O)c3cc12,14.3

# Test system: not listed separately
# Experiment: Selectivity index, ratio of CC50 african green monkey Vero cells to IC90 for Mycobacterium tuberculosis H37Rv ATCC 27294
# Type: toxicity, cell-based
# Details: not given
# Outline: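 SI calculated as VERO CC50 (72 h luminescent ATP viability assay, curve-fitted) divided by the MABA MIC (90% fluorescence reduction endpoint) for H37Rv.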
row,Compound,selectivity ratio
1,Cc1cc(=O)oc2c(C)c3occ(C=C4C(=O)NC(=O)NC4=O)c(=O)c3cc12,2.41
